*1 amine or outer side, *2 acyl side, *3 side chain or, on linkers, in order; H or OH if unused. Where a SMILES comes first, the peptide text is derived from it. Bridges are numbered along the chain shown (N, C = ends). [ ]: non-standard residue; d: D form. The star is where a group is joined. Staurosporine = CO[C@@H]1[C@H](N(C)*)C[C@H]2O[C@]1(C)n1c3ccccc3c3c4c(c5c6ccccc6n2c5c31)C(=O)NC4; Suc = O=C(CCC(=O)[*:2])[*:1]; Dap = NC[C@H](N)C(=O)O; βAla = NCCC(=O)O
Assays:
[1] = molecular target: Dual specificity tyrosine-phosphorylation-regulated kinase 1B (Homo sapiens) (UniProt Q9Y463); test: Binding affinity to human DYRK1B at 500 nM by cell-based competition binding assay relative to control in presence of DTT
Chain of Dual specificity tyrosine-phosphorylation-regulated kinase 1B (Homo sapiens) (Q9Y463 whole entry, looked up): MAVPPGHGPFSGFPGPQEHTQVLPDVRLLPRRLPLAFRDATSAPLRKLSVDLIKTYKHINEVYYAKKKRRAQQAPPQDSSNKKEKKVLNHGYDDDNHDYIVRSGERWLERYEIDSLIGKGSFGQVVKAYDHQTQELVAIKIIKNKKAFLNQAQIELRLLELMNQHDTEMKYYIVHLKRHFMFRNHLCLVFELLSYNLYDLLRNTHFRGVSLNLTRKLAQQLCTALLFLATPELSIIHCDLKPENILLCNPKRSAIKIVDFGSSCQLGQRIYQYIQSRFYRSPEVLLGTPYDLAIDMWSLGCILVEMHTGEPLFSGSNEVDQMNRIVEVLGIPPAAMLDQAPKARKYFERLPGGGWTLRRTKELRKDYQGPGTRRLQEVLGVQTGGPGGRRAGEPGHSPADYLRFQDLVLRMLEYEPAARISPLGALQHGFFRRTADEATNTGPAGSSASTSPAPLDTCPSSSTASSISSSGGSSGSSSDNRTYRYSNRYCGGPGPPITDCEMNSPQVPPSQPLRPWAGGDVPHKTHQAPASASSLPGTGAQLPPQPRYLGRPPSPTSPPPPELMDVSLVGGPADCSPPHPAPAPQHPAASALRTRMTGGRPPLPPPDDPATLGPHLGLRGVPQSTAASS
In short: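 Commercial (Ambit) competitive kinase-binding panel of 90 kinases measured the binding profile. Run under reducing conditions of 7.5 mM DTT. Binding is expressed relative to control.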

[2] = molecular target: Mitogen-activated protein kinase 9 (Homo sapiens) (UniProt P45984); test: Binding affinity to human JNK2 at 500 nM by cell-based competition binding assay relative to control in presence of DTT
In short: (§1)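 Competition binding screen (Ambit) across a panel of 90 kinases, scoring test ligand displacement of each kinase's binding relative to control. The screen ran under reducing conditions with 7.5 mM DTT.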

[3] = molecular target: cAMP-dependent protein kinase catalytic subunit alpha (Homo sapiens) (UniProt P17612); test: Binding affinity to human PKACalpha at 500 nM by cell-based competition binding assay relative to control in presence of DTT
[4] = system: Tyrosine-protein kinase ABL1 (Homo sapiens), P00519 [E255K]; test: Binding affinity to human ABL1 E255K mutant at 200 nM by cell-based competition binding assay relative to control in presence of DTT
Chain of Tyrosine-protein kinase ABL1 (Homo sapiens), P00519 [E255K] (P00519 whole entry E255K): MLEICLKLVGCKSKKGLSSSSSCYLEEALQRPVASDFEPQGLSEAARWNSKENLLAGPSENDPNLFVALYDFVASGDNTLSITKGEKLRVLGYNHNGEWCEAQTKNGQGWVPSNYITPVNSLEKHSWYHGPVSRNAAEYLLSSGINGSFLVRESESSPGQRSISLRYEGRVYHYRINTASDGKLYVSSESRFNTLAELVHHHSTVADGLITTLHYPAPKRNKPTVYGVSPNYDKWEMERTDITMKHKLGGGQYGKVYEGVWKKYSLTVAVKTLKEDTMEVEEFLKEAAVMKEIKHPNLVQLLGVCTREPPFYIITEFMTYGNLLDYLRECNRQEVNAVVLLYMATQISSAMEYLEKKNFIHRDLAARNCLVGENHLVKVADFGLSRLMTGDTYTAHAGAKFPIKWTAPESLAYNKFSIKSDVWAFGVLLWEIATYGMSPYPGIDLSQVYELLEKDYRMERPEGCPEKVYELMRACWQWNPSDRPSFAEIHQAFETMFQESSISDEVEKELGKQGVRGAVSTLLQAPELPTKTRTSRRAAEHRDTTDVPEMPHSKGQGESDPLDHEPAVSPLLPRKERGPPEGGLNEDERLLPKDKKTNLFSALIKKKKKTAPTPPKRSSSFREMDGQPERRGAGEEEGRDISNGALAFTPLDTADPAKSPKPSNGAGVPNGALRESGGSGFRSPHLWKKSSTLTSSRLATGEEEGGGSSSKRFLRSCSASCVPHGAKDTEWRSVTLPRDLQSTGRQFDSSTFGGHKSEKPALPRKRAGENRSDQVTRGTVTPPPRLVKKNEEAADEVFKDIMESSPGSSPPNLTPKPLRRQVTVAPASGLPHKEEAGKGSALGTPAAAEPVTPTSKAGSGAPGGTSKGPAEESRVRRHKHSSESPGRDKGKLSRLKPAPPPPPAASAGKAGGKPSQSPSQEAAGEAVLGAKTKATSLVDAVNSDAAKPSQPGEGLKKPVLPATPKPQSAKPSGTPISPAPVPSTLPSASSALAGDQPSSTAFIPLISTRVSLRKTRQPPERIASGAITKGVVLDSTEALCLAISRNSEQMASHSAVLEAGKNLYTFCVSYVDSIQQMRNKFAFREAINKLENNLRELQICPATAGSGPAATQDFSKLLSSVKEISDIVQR
In short: (§2)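 Kinase binding profiling ran on a commercial (Ambit) competitive binding screen against a panel of 90 kinases. The screen used reducing conditions with 7.5 mM DTT. To withstand the DTT, the bivalent ligand was tested as its amide isostere, with the disulfide replaced. A staurosporine derivative carrying a 3 β-alanine linker was run as the reference compound.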

[5] = molecular target: Angiopoietin-1 receptor (Homo sapiens) (UniProt Q02763); test: Binding affinity to human TIE2 at 200 nM by cell-based competition binding assay relative to control in presence of DTT
Chain of Angiopoietin-1 receptor (Homo sapiens) (Q02763 whole entry): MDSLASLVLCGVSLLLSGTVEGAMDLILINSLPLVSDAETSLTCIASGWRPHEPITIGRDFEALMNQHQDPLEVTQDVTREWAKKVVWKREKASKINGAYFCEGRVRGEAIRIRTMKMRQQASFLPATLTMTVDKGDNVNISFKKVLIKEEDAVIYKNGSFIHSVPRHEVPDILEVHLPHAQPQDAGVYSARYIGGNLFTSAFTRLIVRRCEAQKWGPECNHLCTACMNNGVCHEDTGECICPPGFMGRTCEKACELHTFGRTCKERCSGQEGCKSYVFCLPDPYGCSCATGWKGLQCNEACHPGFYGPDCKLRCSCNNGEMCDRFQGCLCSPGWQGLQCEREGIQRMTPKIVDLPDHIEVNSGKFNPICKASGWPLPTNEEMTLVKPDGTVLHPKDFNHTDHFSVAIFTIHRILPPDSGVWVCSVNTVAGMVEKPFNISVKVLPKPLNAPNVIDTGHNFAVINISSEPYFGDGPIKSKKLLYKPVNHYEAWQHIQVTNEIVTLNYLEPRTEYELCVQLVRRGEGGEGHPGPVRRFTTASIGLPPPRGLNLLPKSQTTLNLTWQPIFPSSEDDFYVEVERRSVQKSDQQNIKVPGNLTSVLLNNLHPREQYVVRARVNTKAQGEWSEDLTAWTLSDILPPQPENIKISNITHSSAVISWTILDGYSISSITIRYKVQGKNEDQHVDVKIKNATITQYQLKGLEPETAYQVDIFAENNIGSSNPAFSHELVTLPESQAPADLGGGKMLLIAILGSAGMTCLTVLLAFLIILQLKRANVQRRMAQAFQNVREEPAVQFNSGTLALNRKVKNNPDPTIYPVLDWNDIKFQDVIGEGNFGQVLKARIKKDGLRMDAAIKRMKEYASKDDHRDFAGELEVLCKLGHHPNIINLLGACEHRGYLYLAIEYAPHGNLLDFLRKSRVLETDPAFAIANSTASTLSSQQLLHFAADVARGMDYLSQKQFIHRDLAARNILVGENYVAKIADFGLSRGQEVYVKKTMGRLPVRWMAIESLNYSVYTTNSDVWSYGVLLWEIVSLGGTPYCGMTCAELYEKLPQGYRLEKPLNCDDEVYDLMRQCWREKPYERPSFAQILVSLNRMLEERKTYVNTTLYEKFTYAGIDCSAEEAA

[6] = molecular target: T1, TGF-beta receptor type-1 (Homo sapiens) (UniProt P36897); test: Binding affinity to human TGFBR1 at 200 nM by cell-based competition binding assay relative to control in presence of DTT
T1 sequence (whole entry): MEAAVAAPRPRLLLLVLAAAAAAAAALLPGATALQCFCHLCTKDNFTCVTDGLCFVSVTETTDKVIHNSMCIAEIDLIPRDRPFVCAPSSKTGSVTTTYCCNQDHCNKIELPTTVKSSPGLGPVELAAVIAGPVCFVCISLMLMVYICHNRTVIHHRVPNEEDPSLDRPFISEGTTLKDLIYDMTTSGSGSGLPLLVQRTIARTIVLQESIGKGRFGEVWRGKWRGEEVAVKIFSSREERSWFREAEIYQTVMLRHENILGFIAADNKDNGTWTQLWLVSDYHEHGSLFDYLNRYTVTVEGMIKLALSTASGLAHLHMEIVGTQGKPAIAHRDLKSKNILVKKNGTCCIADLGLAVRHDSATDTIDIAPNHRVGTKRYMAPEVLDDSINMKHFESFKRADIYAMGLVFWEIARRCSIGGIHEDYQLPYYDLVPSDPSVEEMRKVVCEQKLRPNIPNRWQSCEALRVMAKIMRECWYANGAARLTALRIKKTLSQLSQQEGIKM

[7] = molecular target: T2, Aurora kinase A (Homo sapiens) (UniProt O14965); test: Binding affinity to human aurora kinase A at 200 nM by cell-based competition binding assay relative to control in presence of DTT
T2 sequence (whole entry): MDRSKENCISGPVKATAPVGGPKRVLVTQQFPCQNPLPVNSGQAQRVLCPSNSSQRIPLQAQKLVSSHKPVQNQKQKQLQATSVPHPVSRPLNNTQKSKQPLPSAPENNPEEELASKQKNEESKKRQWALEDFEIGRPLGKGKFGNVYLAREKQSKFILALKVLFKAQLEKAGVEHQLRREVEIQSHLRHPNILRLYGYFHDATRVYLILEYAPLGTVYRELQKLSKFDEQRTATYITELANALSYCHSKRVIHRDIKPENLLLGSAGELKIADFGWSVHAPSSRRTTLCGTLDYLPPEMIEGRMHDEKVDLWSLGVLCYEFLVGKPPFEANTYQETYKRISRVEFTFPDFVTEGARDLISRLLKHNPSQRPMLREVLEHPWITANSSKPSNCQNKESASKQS

[8] = molecular target: Insulin-like growth factor 1 receptor (Homo sapiens) (UniProt P08069); test: Binding affinity to human IGF1R at 50 nM by cell-based competition binding assay relative to control in presence of DTT; in short: as §1
Chain of Insulin-like growth factor 1 receptor (Homo sapiens) (P08069 31-736 limits assumed): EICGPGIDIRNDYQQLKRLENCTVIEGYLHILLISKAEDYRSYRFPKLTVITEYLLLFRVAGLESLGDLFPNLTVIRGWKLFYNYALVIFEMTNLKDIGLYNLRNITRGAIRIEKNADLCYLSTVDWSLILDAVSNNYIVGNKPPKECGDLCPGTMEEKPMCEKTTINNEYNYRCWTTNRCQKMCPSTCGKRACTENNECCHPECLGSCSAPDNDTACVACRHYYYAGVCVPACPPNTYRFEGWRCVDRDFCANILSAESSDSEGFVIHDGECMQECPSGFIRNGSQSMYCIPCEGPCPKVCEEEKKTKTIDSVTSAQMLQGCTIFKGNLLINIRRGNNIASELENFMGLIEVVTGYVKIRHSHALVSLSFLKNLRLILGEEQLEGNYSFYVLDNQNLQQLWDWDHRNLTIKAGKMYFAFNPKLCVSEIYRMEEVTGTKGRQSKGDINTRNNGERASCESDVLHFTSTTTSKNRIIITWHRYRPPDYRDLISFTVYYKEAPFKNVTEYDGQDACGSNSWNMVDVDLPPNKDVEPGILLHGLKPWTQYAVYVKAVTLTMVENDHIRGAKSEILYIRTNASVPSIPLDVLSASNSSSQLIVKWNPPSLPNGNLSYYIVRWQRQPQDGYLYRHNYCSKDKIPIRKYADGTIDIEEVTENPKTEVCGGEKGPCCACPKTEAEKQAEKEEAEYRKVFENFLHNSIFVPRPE
Chain of Insulin-like growth factor 1 receptor (Homo sapiens) (P08069 741-1367 limits assumed): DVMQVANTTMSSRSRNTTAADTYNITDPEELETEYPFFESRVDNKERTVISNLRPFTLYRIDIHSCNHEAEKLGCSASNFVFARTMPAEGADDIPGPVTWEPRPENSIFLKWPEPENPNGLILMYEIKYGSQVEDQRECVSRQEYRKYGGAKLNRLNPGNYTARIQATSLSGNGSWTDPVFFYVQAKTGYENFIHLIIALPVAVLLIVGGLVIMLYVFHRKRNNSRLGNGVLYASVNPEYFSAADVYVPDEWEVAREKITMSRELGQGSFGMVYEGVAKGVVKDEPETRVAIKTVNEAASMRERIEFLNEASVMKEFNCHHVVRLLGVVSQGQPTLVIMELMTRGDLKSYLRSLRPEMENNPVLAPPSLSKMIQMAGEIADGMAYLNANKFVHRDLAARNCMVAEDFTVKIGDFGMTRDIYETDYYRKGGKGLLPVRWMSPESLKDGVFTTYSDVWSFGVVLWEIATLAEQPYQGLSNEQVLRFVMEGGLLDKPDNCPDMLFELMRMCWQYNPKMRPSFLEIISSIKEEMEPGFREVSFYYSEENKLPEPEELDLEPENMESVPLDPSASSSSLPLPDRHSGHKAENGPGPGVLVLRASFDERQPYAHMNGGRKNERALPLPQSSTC

[9] = molecular target: Serine/threonine-protein kinase PLK3 (Homo sapiens) (UniProt Q9H4B4); test: Binding affinity to human PLK3 at 50 nM by cell-based competition binding assay relative to control in presence of DTT
Chain of Serine/threonine-protein kinase PLK3 (Homo sapiens) (Q9H4B4 whole entry, looked up): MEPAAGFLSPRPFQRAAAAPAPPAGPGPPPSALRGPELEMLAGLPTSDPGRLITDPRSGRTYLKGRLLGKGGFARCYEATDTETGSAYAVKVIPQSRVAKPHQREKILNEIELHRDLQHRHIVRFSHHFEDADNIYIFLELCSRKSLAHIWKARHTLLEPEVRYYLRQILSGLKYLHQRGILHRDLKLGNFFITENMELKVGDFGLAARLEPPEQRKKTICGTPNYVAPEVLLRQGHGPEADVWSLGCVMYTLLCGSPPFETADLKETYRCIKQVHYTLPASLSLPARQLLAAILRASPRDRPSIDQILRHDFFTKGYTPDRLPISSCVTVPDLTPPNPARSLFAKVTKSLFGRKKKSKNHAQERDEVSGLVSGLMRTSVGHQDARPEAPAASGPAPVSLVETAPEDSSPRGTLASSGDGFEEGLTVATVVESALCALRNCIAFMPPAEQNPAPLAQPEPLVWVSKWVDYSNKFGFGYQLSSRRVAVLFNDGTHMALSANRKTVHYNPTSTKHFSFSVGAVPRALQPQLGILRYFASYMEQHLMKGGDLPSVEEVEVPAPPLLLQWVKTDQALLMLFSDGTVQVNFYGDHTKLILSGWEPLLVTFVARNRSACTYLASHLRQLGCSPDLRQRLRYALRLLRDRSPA

[10] = molecular target: Cyclin-dependent kinase 2 (Homo sapiens) (UniProt P24941); test: Binding affinity to human CDK2 at 50 nM by cell-based competition binding assay relative to control in presence of DTT; in short: as §2
[11] = molecular target: T3, Testis-specific serine/threonine-protein kinase 1 (Homo sapiens) (UniProt Q9BXA7); test: Binding affinity to human TSSK1 at 50 nM by cell-based competition binding assay relative to control in presence of DTT
T3 sequence (whole entry): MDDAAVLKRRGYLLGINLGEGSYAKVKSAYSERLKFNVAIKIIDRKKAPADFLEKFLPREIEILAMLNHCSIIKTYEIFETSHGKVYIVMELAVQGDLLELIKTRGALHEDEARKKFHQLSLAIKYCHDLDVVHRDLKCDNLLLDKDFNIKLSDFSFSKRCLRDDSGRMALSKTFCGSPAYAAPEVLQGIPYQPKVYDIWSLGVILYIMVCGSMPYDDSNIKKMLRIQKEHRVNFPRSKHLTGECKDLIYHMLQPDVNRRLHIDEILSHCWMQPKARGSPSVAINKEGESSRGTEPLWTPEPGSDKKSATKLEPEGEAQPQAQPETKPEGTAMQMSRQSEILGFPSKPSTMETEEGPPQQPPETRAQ

[12] = system: Tyrosine-protein kinase ABL1 (Homo sapiens), P00519 [E255K]; test: Binding affinity to human ABL1 E255K mutant at 50 nM by cell-based competition binding assay relative to control in presence of DTT; in short: as §2

**Q.** For CO[C@@H]1[C@H](N(C)C(=O)CCC(=O)NCCC(=O)NCCC(=O)NCCC(N)=O)C[C@H]2O[C@]1(C)n1c3ccccc3c3c4c(c5c6ccccc6n2c5c31)C(=O)NC4, which Activity [1] is on record?
**A.** The Activity was 5.6%.

**Q.** And the Activity [2]?
**A.** The Activity was 87%.

**Q.** And the Activity [3]?
**A.** The Activity was 52%.

**Q.** CO[C@@H]1[C@H](N(C)C(=O)CCC(=O)NCCC(=O)NCCC(=O)NCCC(=O)NCCC(=O)NCCC(=O)NCCC(=O)NCCC(=O)N[C@H]2CSSC[C@@H](C(=O)NCC(N)=O)NC(=O)CNC(=O)[C@H](Cc3ccccc3)NC(=O)[C@H](C(C)C)NC(=O)[C@H](CCCNC(=N)N)NC(=O)[C@H](Cc3ccccc3)NC(=O)[C@H](C(C)C)NC2=O)C[C@H]2O[C@]1(C)n1c3ccccc3c3c4c(c5c6ccccc6n2c5c31)C(=O)NC4 ({Staurosporine-Suc-βAla-βAla-βAla-βAla-βAla-βAla-βAla}-CVFRVFGCG-NH2; disulfide 1-8) was tested. Which Activity [4] did it give?
**A.** Its Activity is 100%.

**Q.** What about the Activity [5] of the same compound?
**A.** The Activity was 65%.

**Q.** What about the Activity [6] of the same compound?
**A.** The Activity was 100%.

**Q.** What about the Activity [7] of the same compound?
**A.** The Activity was 19%.

**Q.** With CO[C@@H]1[C@H](N(C)C(=O)CCC(=O)NCCC(=O)NCCC(=O)NCCC(=O)NCCC(=O)NCCC(=O)NCCC(=O)NCCC(=O)N[C@H]2CNC(=O)C[C@@H](C(N)=O)NC(=O)CNC(=O)[C@H](Cc3ccccc3)NC(=O)[C@H](C(C)C)NC(=O)[C@H](CCCNC(=N)N)NC(=O)[C@H](Cc3ccccc3)NC(=O)[C@H](C(C)C)NC2=O)C[C@H]2O[C@]1(C)n1c3ccccc3c3c4c(c5c6ccccc6n2c5c31)C(=O)NC4 ({Staurosporine-Suc-βAla-βAla-βAla-βAla-βAla-βAla-βAla}-[Dap]VFRVFGD-NH2; lactam 1-8) as the compound, how does the Activity [8] read?
**A.** Its Activity is 100%.

**Q.** And the Activity [9]?
**A.** The Activity was 98%.

**Q.** What about the Activity [10] of the same compound?
**A.** Its Activity is 100%.

**Q.** What about the Activity [11] of the same compound?
**A.** Its Activity is 100%.

**Q.** And the Activity [12]?
**A.** The Activity was 97%.
